Source: paper PMC5343109 (Acta Pharmaceutica Sinica. B, 2016)
Several values for one entry are separate records, joined by “and”; a condition that tells them apart may be missing. Equal values may be shown once. Marks after values point to notes of the source that are not given here.

How the values were obtained:
p38α MAPK = p38α MAPK (Homo sapiens, UniProt Q16539); test: p38α MAPK assay; type: biochemical
gastric mucosal tissue = test: lipid peroxidation in the gastric mucosa; type: in vivo; details: rats, mean±SEM
TNF-α = test: LPS-induced TNF-α production inhibition in mice; type: in vivo, mice (BALB/c); details: for TNF-α inhibition: LPS-induced TNF-α production in mice, plasma ELISA, mean±SEM, n=6; for ID50: LPS-induced TNF-α release in mice
[1] = test system: carrageenan-induced rat paw edema; test: carrageenan-induced rat paw edema anti-inflammatory activity; type: in vivo, albino rats of Wistar strain; details: for inhibition in vivo at 10 mg/kg: Rattus norvegicus, po, 4 h, read-out: Inhibition (anti-inflammatory activity), rat, oral dose 10 mg/kg body weight, after 4h; for Increase in paw edema / Activity relative to diclofenac sodium / Inhibition (anti-inflammatory activity): rat; for Increase in paw edema / Inhibition (anti-inflammatory activity): oral dose 10 mg/kg body weight; for Increase in paw edema: mean±SEM, n=6; for Activity relative to diclofenac sodium: oral dose 10 mg/kg, diclofenac sodium = 100; for Inhibition (anti-inflammatory activity): after 4h, 10 mg/kg
How it was run: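 Wistar rats of either sex, 180–200 g, kept at 25 ± 2 °C, 50 ± 5% relative humidity and a 12 h light/dark cycle, with free food and water until testing. Paw edema after carrageenan was measured by digital plethysmometer. Six animals per group. Groups were compared by Student's t-test, with P < 0.05 taken as significant.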

[2] = test system: gastric mucosa (ulcerogenic potential); test: ulcerogenic test; type: in vivo; details: rats, oral dose of 30 mg/kg, mean±SEM, n=6
[3] = DPPH free radical scavenging antioxidant assay; details: 517 nm, 1 mmol/L concentration

p38α MAPK, sequence (Q16539 whole entry): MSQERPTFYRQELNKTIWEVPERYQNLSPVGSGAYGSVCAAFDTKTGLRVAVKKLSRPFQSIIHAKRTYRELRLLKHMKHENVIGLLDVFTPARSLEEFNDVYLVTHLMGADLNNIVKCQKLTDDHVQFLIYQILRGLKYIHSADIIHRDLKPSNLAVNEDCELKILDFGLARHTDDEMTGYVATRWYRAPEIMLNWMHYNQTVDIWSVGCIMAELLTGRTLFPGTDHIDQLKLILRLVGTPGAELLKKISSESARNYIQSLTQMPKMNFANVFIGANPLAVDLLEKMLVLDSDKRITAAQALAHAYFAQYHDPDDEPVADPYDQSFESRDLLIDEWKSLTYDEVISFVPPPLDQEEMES

| IC50 (p38α MAPK) | Lipid peroxidation (gastric mucosal tissue; n=6) | Lipid peroxidation (gastric mucosal tissue; n=6, listed as diclofenac sodium) | SMILES | TNF-α inhibition (TNF-α) | inhibition in vivo at 10 mg/kg [1] | Increase in paw edema [1] | Activity relative to diclofenac sodium [1] | Severity index [2] | percentage antioxidant activity [3] | ID50 (TNF-α) | Inhibition (anti-inflammatory activity) [1] |
| --- | --- | --- | --- | --- | --- | --- | --- | --- | --- | --- | --- |
| 270 nM | – | – | Cc1cccc(C)c1-n1nc(-c2ccc(NC(N)=O)cc2)cc1-c1ccc(OCc2ccccc2)cc1 [Compound 3m, 1-[4-[5-(4-(Benzyloxy)phenyl)-1-(2,6-dimethylphenyl)-1H-pyrazol-3-yl]phenyl]urea] | – | – | – | – | – | – | – | – |
| 48 ± 10 nM | 6.08±0.15 nmol MDA/100 mg tissue | – | NC(=O)Nc1ccc(-c2cc(-c3ccc(OCc4ccccc4)cc3)n(-c3ccc(F)cc3)n2)cc1 [Compound 3e, 1-[4-[5-(4-(benzyloxy)phenyl)-1-(4-fluorophenyl)-1H-pyrazol-3-yl]phenyl]urea] | 57.34±3.05% | 72.3% | 0.47 ± 0.16 mL | 88.50 | 0.83±0.22 | – | – | – |
| 110 ± 170 nM | – | – | NC(=O)Nc1ccc(-c2cc(-c3ccc(OCc4ccccc4)cc3)n(-c3ccc(F)c(Cl)c3)n2)cc1 [Compound 3f, 1-[4-[5-(4-(Benzyloxy)phenyl)-1-(3-chloro-4-fluorophenyl)-1H-pyrazol-3-yl]phenyl] urea] | – | – | – | – | – | – | – | – |
| 112 ± 40 nM | – | – | NC(=O)Nc1ccc(-c2cc(-c3ccc(OCc4ccccc4)cc3)n(-c3ccc([N+](=O)[O-])cc3[N+](=O)[O-])n2)cc1 [Compound 3i, 1-[4-[5-(4-(Benzyloxy)phenyl)-1-(2,4-dinitrophenyl)-1H-pyrazol-3-yl]phenyl]urea] | – | – | – | – | – | – | – | – |
| 123 nM | – | – | Cc1ccccc1-n1nc(-c2ccc(NC(N)=O)cc2)cc1-c1ccc(OCc2ccccc2)cc1 [Compound 3j, 1-[4-[5-(4-(Benzyloxy)phenyl)-1-(2-methylphenyl)-1H-pyrazol-3-yl]phenyl]urea] | – | – | – | – | – | did not exhibit any significant antioxidant activity | – | – |
| 169 ± 70 nM | – | – | Cc1ccc(-n2nc(-c3ccc(NC(N)=O)cc3)cc2-c2ccc(OCc3ccccc3)cc2)cc1 [Compound 3l, 1-[4-[5-(4-(Benzyloxy)phenyl)-1-(4-methylphenyl)-1H-pyrazol-3-yl]phenyl]urea] | – | – | – | – | – | – | – | – |
| – | 6.52±0.42 nmol MDA/100 mg tissue | 6.52 ± 0.42 nmol MDA/100 mg tissue | O=C(O)Cc1ccccc1Nc1c(Cl)cccc1Cl [Diclofenac sodium, diclofenac sodium, reference compound] | – | 81.6% | 0.31 ± 0.13 mL | 100 | 1.83±0.27 | – | – | – |
| 39 ± 40 nM | 5.47±0.44 ^b nmol MDA/100 mg tissue | – | NC(=O)Nc1ccc(-c2cc(-c3ccc(OCc4ccccc4)cc3)n(-c3ccccc3Cl)n2)cc1 [Compound 3a, 1-[4-[5-(4-(Benzyloxy)phenyl)-1-(2-chlorophenyl)-1H-pyrazol-3-yl]phenyl]urea] | 60.87±2.65 ^b % | 76.2% | 0.40 ± 0.08 mL | 93.23 | 0.67±0.25 ^b | – | 19.98 mg/kg | 76.19 ^b % |
| – | – | – | COc1ccc(O)c(C(C)(C)C)c1 [BHA, butylated hydroxy anisole, reference compound] | – | – | – | – | – | 71.53% | – | – |
| 170 nM | – | – | COc1ccc(-n2nc(-c3ccc(NC(N)=O)cc3)cc2-c2ccc(OCc3ccccc3)cc2)cc1 [Compound 3o, 1-[4-[5-(4-(Benzyloxy)phenyl)-1-(4-methoxyphenyl)-1H-pyrazol-3-yl]phenyl]urea] | – | – | – | – | – | did not exhibit any significant antioxidant activity | – | – |
| – | – | – | C[S+]([O-])c1ccc(-c2nc(-c3ccncc3)c(-c3ccc(F)cc3)[nH]2)cc1 (stereo not shown) [SB 203580, reference compound] | 52.11±1.08 ^b % | – | – | – | – | – | 28.40 mg/kg and 28.40 ^b mg/kg | – |
| 206 ± 370 nM | – | – | COc1ccccc1-n1nc(-c2ccc(NC(N)=O)cc2)cc1-c1ccc(OCc2ccccc2)cc1 [Compound 3n, 1-[4-[5-(4-(Benzyloxy)phenyl)-1-(2-methoxyphenyl)-1H-pyrazol-3-yl]phenyl]urea] | – | – | – | – | – | did not exhibit any significant antioxidant activity | – | – |
| – | 5.12±0.55 ^b nmol MDA/100 mg tissue | – | NC(=O)Nc1ccc(-c2cc(-c3ccc(OCc4ccccc4)cc3)n(-c3ccc(Cl)cc3)n2)cc1 [Compound 3c, 1-[4-[5-(4-(Benzyloxy)phenyl)-1-(4-chlorophenyl)-1H-pyrazol-3-yl]phenyl]urea] | 62.56±0.24% | 80.9% | 0.32 ± 0.06 mL | 99.03 | – | 75.06% | 9.67 mg/kg and 9.67 ^b mg/kg | 80.93 ^b % |
| 79 nM | – | – | NC(=O)Nc1ccc(-c2cc(-c3ccc(OCc4ccccc4)cc3)n(-c3ccc(Cl)c(Cl)c3)n2)cc1 [Compound 3d, 1-[4-[5-(4-(Benzyloxy)phenyl)-1-(3,4-dichlorophenyl)-1H-pyrazol-3-yl]phenyl]urea] | 52.60±2.16% | 62.2% | 0.64 ± 0.05 mL | 76.17 | 1.08±0.37 ^b | – | – | – |
| – | 6.02±0.17 ^a nmol MDA/100 mg tissue | – | NC(=O)Nc1ccc(-c2cc(-c3ccc(OCc4ccccc4)cc3)n(-c3ccc(Br)cc3)n2)cc1 [Compound 3g, 1-[4-[5-(4-(Benzyloxy)phenyl)-1-(4-bromophenyl)-1H-pyrazol-3-yl]phenyl]urea] | 58.13±0.28% | 74% | 0.44 ± 0.06 mL | 90.56 | 0.75±0.27 | – | – | 74.01 ^b % |
| 67 nM | – | – | NC(=O)Nc1ccc(-c2cc(-c3ccc(OCc4ccccc4)cc3)n(-c3ccc([N+](=O)[O-])cc3)n2)cc1 [Compound 3h, 1-[4-[5-(4-(Benzyloxy)phenyl)-1-(4-nitrophenyl)-1H-pyrazol-3-yl]phenyl]urea] | 52.76±2.08% | 68.4% | 0.53 ± 0.12 mL | 83.67 | 0.91±0.20 | – | – | – |
| 210 ± 110 nM | – | – | Cc1cccc(-n2nc(-c3ccc(NC(N)=O)cc3)cc2-c2ccc(OCc3ccccc3)cc2)c1 [Compound 3k, 1-[4-[5-(4-(Benzyloxy)phenyl)-1-(3-methylphenyl)-1H-pyrazol-3-yl]phenyl]urea] | – | – | – | – | – | – | – | – |
| – | 5.19±0.48 ^b nmol MDA/100 mg tissue | – | NC(=O)Nc1ccc(-c2cc(-c3ccc(OCc4ccccc4)cc3)n(-c3cccc(Cl)c3)n2)cc1 [Compound 3b, 1-[4-[5-(4-(Benzyloxy)phenyl)-1-(3-chlorophenyl)-1H-pyrazol-3-yl]phenyl]urea] | 62.45±0.07 ^b % | 78.1% | 0.37 ± 0.20 mL | 95.52 | – | – | 11.32 mg/kg and 11.32 ^b mg/kg | 78.06 ^b % |
